We go through 18 molecules from BindingDB's records for doi:10.1021/jm0310986 (Serono Pharmaceutical Research Institute, 2005).

What is called IC50 is the concentration at which inhibition is half-maximal.

Sequence of Mitogen-activated protein kinase 10 (P49187 whole entry): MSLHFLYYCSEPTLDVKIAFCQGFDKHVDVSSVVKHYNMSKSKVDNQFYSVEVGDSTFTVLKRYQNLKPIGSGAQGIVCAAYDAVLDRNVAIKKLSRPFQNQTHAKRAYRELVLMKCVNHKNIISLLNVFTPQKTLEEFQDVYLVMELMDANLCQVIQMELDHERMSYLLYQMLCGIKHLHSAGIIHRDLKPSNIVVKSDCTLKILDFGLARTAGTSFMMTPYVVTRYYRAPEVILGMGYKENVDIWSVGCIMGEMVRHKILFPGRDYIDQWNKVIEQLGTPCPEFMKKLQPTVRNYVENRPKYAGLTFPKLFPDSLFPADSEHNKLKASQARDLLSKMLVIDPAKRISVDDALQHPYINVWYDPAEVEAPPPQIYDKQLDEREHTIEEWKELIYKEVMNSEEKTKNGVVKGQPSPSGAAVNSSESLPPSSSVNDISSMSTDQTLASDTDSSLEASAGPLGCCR

The target in this test is Mitogen-activated protein kinase 10 (Rattus norvegicus, UniProt P49187). Put plainly: Inhibition of rat c-Jun N-terminal kinase 3. A digest of the protocol:
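GST-JNK3 was preactivated overnight at room temperature with GST-JNKK2 and ATP-γ-S, then dialysed. The enzyme (0.5 µg) was incubated with biotinylated GST-c-Jun (1 µg) and 2 µM ³³P-γ-ATP in 50 mM Tris-HCl pH 8.0, 10 mM MgCl₂, 1 mM DTT and 100 µM NaVO₄ for 120 min at room temperature. Reaction stopped with EDTA; phosphorylation detected by streptavidin SPA beads and scintillation counting. Values from triplicates.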
Molecule `N#CC(c1ccnc(NCCc2c[nH]cn2)n1)c1nc2ccccc2s1` (stereo not drawn) displayed an IC50 of 0.08 µM.
Then `Cc1cc(C(C#N)c2nc3ccccc3s2)nc(Cl)n1` (stereo not drawn) [(2Z)-1,3-benzothiazol-2(3H)-ylidene(2-chloro-6-methylpyrimidin-4-yl)acetonitrile], with above 5 µM.
Then `N#CC(c1ccnc(Cl)n1)c1nc2ccccc2s1` (stereo not drawn) [(2Z)-1,3-benzothiazol-2(3H)-ylidene(2-chloropyrimidin-4-yl)acetonitrile], with 0.25 µM; and `N#CC(c1cccc(Cl)n1)c1nc2ccccc2s1` (stereo not drawn) [(2Z)-1,3-benzothiazol-2(3H)-ylidene(6-chloropyridin-2-yl)acetonitrile], with above 5 µM; and `N#CC(c1ccncn1)c1nc2ccccc2s1` (stereo not drawn) [(2Z)-1,3-benzothiazol-2(3H)-ylidene(pyrimidin-4-yl)acetonitrile], with above 5 µM.
For `N#CC(c1nc2ccccc2[nH]1)c1nc(Cl)ncc1Br` (stereo not drawn) [(5-Bromo-2-chloro-pyrimidin-4-yl)-(1,3-dihydro-benzoimidazol-2-ylidene)-acetonitrile] the value was above 5 µM.
Turning to `CCOC(=O)C(c1ccnc(Cl)n1)c1nc2ccccc2s1` (stereo not drawn) [[3H-Benzothiazol-(2Z)-ylidene]-(2-chloro-pyrimidin-4-yl)-acetic acid ethyl ester], the IC50 is above 5 µM.
Then `CCCN(CCC)c1nccc(C(C#N)c2nc3ccccc3s2)n1` (stereo not drawn) [[3H-Benzothiazol-(2Z)-ylidene]-(2-dipropylamino-pyrimidin-4-yl)-acetonitrile], with above 5 µM; and `N#CC(c1ccnc(NCCc2ccccc2)n1)c1nc2ccccc2s1` (stereo not drawn) [[3H-Benzothiazol-(2Z)-ylidene]-(2-phenethylamino-pyrimidin-4-yl)-acetonitrile], with above 5 µM.
For `CCCNc1nccc(C(C#N)c2nc3ccccc3s2)n1` (stereo not drawn) [[3H-Benzothiazol-(2Z)-ylidene]-(2-propylamino-pyrimidin-4-yl)-acetonitrile] the value was above 5 µM; for `Cc1ccc(CCNc2nccc(C(C#N)c3nc4ccccc4s3)n2)cc1` (stereo not drawn) [[3H-Benzothiazol-(2Z)-ylidene]-[2-(2-p-tolyl-ethylamino)-pyrimidin-4-yl]-acetonitrile], above 5 µM.
Then `N#CC(c1ccnc(NCCc2ccccn2)n1)c1nc2ccccc2s1` (stereo not drawn) [[3H-Benzothiazol-(2Z)-ylidene]-[2-(2-pyridin-2-yl-ethylamino)-pyrimidin-4-yl]-acetonitrile], with 0.25 µM.
In the case of `N#CC(c1ccnc(NCCc2ccc(Cl)c(Cl)c2)n1)c1nc2ccccc2s1` (stereo not drawn) [[3H-Benzothiazol-(2Z)-ylidene]-{2-[2-(3,4-dichloro-phenyl)-ethylamino]-pyrimidin-4-yl}-acetonitrile], the IC50 was above 5 µM.
With `N#CC(c1ccnc(NCCc2cccc(Cl)c2)n1)c1nc2ccccc2s1` (stereo not drawn) [[3H-Benzothiazol-(2Z)-ylidene]-{2-[2-(3-chloro-phenyl)-ethylamino]-pyrimidin-4-yl}-acetonitrile], the IC50 is above 5 µM.
Then `N#CC(c1ccnc(NCCc2ccc(Br)cc2)n1)c1nc2ccccc2s1` (stereo not drawn) [[3H-Benzothiazol-(2Z)-ylidene]-{2-[2-(4-bromo-phenyl)-ethylamino]-pyrimidin-4-yl}-acetonitrile], with above 5 µM; and `N#CC(c1ccnc(NCCc2ccc(F)cc2)n1)c1nc2ccccc2s1` (stereo not drawn) [[3H-Benzothiazol-(2Z)-ylidene]-{2-[2-(4-fluoro-phenyl)-ethylamino]-pyrimidin-4-yl}-acetonitrile], with above 5 µM.
For `N#CC(c1ccnc(NCc2nnn[nH]2)n1)c1nc2ccccc2s1` (stereo not drawn) [[3H-Benzothiazol-(2Z)-ylidene]-{2-[(1H-tetrazol-5-ylmethyl)-amino]-pyrimidin-4-yl}-acetonitrile] the value was above 5 µM; for `N#CC(c1ccnc(NCCc2ccc(N)cc2)n1)c1nc2ccccc2s1` (stereo not drawn) [{2-[2-(4-Amino-phenyl)-ethylamino]-pyrimidin-4-yl}-[3H-benzothiazol-(2Z)-ylidene]-acetonitrile], 0.08 µM.
